Results on 14 molecules are retold here after paper PMC4143156 (Journal of immunology (Baltimore, Md. : 1950), 2008).

Like-named read-outs stand apart in the source and are kept apart here.

The target of assay [1] is Water soluble DQ2 (sDQ2), thrombin-cleaved (human). The assay is described as follows: peptide dissociation followed by MALDI-TOF MS.
Assay [2] addresses HLA-DQ2 (DQA1*0501, DQB1*0201) (Homo sapiens, UniProt P01909+P01920, A45G/A70V/D89A/E106A/E77G/E98D/H199R/L107V/N214S/P84L/P87L/T103K/T109R/T172A/T60S/V78E/V99I/Y58L/Y62S/Y69I/Y79F). The settings on record: DQ2 affinity purified from B-LCL; ref [3],[4]; cited from earlier work.
Assay [3] concerns the target water soluble DQ2 (sDQ2) (Homo sapiens, UniProt P01909+P01920, A45G/A70V/D89A/E106A/E77G/E98D/H199R/L107V/N214S/P84L/P87L/T103K/T109R/T172A/T60S/V78E/V99I/Y58L/Y62S/Y69I/Y79F). It counts as binding. The settings on record: ratio of t1/2 without DM to t1/2 with 6 μM DM; sDQ2 complexes.
Assay [4] has as its target Water soluble DR3 (sDR3), thrombin-cleaved (human). Put plainly: peptide dissociation followed by MALDI-TOF MS.
Assay [5] deals with water soluble DR3 (sDR3). Format: binding, human. Particulars: pH 5, without DM. The procedure, abridged:
(§1)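 Incubated at 37°C, pH 5.0 citrate phosphate, ±6 μM soluble DM, with 35 μM competitor MT 65kDa 3-13; stopped with cold pH 7.2 buffer. Released peptides were quantified by MALDI-TOF MS against added isotopic indicator peptides.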

Assay [6] addresses water soluble DR3 (sDR3) (Homo sapiens, UniProt P01903+P01911, A100K/A102G/A103R/A169T/F55Y/I96L/K41T/L162R/M171V/P40S/Q125H/Q178H/Q39Y/R42S/S66N/T106N/W38E/Y61H). It counts as binding. The settings on record: ratio of t1/2 without DM to t1/2 with 6 μM DM; sDR3 complex; listed as DR3-CLIP1. The procedure, abridged:
as §1

In assay [7] the target is HLA-DQ2 (DQA1*0501, DQB1*0201) (human (endogenous in B-LCL)). Put plainly: affinity purification with mass spectrometry.
For assay [8] the target is unchanged. Put plainly: affinity purification with mass spectrometry. The source holds these as a separate data set.
In assay [9] the target is HLA-DR3 (DRA1*0101, DRB1*0301) (human (endogenous in B-LCL)). The assay is described as follows: affinity purification with mass spectrometry.

In [1], “CLIP1 M91P released peptide of sDQ2-CLIP1 M91P” gave a t1/2 of DM-mediated dissociation (6 μM DM) of 8.9 h and a t1/2 of spontaneous dissociation of 93.6 h.
On the same counts, the results for “CLIP1 M91A released peptide of sDQ2-CLIP1 M91A” are 0.7 h and 13.1 h.
As to RDSGMATPLLMQALPM GALGAGSLVPR [CLIP2], in [2], the “IC50 values/affinity for DQ2 compared to conventional CLIP (CLIP1) peptides” value is on record as “lower”. For the same molecule, the “DM-mediated increase in dissociation” value in [3] is 28x.
As for “CLIP1 released peptide of sDQ2-CLIP1 and sDR3-CLIP1”, the t1/2 of DM-mediated dissociation (6 μM DM) was 9 h in [1] and 0.25 h in assay [4]. For the same molecule, the t1/2 of spontaneous dissociation was determined as 144 h in assay [1] and 61.5 h in [4].
RDSGPVSKMRMATPLLMQAGAGSLVPR [CLIP1]: the “DM-mediated increase in dissociation” value is recorded as 16x in [3] and 246x in assay [6]. Further, the “Faster spontaneous release from DR3 compared to CLIP1 and CLIP2 from sDQ2” value in assay [5] is reported as 2 fold.
Regarding “RDSGPVSKARMATPLLMQAGAGSLVPR [CLIP1 M91A]”, the “DM-mediated increase in dissociation” value in [3] stood at 19x.
Still for that read-out and setting: next, “RDSGPVSKPRMATPLLMQAGAGSLVPR [CLIP1 M91P]”: 11x.
As to CLIP2 released peptide of sDQ2-CLIP2, in [1], the t1/2 of DM-mediated dissociation (6 μM DM) came to 5 h and the t1/2 of spontaneous dissociation was 142 h.
Consider MATPLLMQALPMGALPQ [Ii93-109], for which the pmol of peptide eluted from 50 μg of affinity-purified class II in [7] was determined as 3.8 pmol.
LPKPPKPVSKMRMATPLLMQA [Ii81-101]: the pmol of peptide eluted from 50 μg of affinity-purified class II in [8] turned out to be 31.5 pmol; in assay [9], 106 pmol; in assay [7], 88.4 pmol.
In the case of MATPLLMQALPMGALP [Ii93-108], the pmol of peptide eluted from 50 μg of affinity-purified class II in assay [8] came out at 159 pmol; in [7], 156 pmol.
In [9], LPKPPKPVSKMRMATPLLMQALPM [Ii81-104] gave a pmol of peptide eluted from 50 μg of affinity-purified class II of 42.4 pmol.
With LPKPPKPVSKMRMATPLLMQALP [Ii81-103], the values for the pmol of peptide eluted from 50 μg of affinity-purified class II in assay [8] and in [7] were 79.5 pmol and 71.1 pmol, respectively.
PKPPKPVSKMRMATPLLMQALP [Ii82-103]: the pmol of peptide eluted from 50 μg of affinity-purified class II in [8] was 16.5 pmol; in assay [9], 113 pmol; in [7], 36.8 pmol.
